# Test results published in ChEMBL document CHEMBL1777788, “Synthesis and in vitro antimicrobial activities of new (cyano-NNO-azoxy)pyrazole derivatives” (2011).
# Experiments:
# Candida parapsilosis [1] = assay: Antimicrobial activity against Candida parapsilosis isolate 26 after 48 hrs by microdilution broth method; type: functional; conditions: Lodderomyces parapsilosis, isolate 26, 48 h
# How it was run: (§1)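 Yeasts were grown overnight on Sabouraud dextrose agar at 35°C, suspended in water, and adjusted at 530 nm to McFarland 0.5 (approximately 1-5 x 10^6 CFU/ml). They were then diluted 1:100 and 1:20 in RPMI 1640 with 0.165 M MOPS and 2% glucose. Compound in DMSO was tested at ten concentrations, 0.25–256 mg/L, with incubation at 35°C. At 48 h, MIC was read spectrophotometrically as 50% turbidity reduction versus growth control.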
# Candida parapsilosis [2] = assay: Antimicrobial activity against Candida parapsilosis isolate 44 after 48 hrs by microdilution broth method; type: functional; conditions: Lodderomyces parapsilosis, isolate 44, 48 h; how it was run: as §1
# Candida parapsilosis [3] = assay: Antimicrobial activity against Candida parapsilosis isolate 39 after 48 hrs by microdilution broth method; type: functional; conditions: Lodderomyces parapsilosis, isolate 39, 48 h
# How it was run: (§2)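 Yeasts grown overnight on Sabouraud dextrose agar at 35°C, suspended in sterile water, and adjusted to McFarland 0.5 at 530 nm (about 1-5 x 10^6 CFU/ml), then diluted 1:100 and 1:20 in RPMI 1640 with 0.165 M MOPS and 2% glucose. Compound in DMSO tested at ten concentrations, 0.25-256 mg/L, at 35°C. MIC read spectrophotometrically at 48 h as 50% turbidity reduction versus growth control.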
# [4] = test system: Cryptococcus deneoformans; assay: Antimicrobial activity against Cryptococcus neoformans var. neoformans isolate 25 after 48 hrs by microdilution broth method; type: functional; conditions: isolate 25, 48 h; how it was run: as §1
# Candida parapsilosis [5] = assay: Antimicrobial activity against Candida parapsilosis ATCC 22019 after 48 hrs by microdilution broth method; type: functional; conditions: Lodderomyces parapsilosis, ATCC 22019, 48 h; how it was run: as §1
# Candida tropicalis [6] = assay: Antimicrobial activity against Candida tropicalis isolate 11 after 48 hrs by microdilution broth method; type: functional; conditions: isolate 11, 48 h; how it was run: as §1
# Candida parapsilosis [7] = assay: Antimicrobial activity against Candida parapsilosis isolate 19 after 48 hrs by microdilution broth method; type: functional; conditions: Lodderomyces parapsilosis, isolate 19, 48 h; how it was run: as §1
# Candida tropicalis [8] = assay: Antimicrobial activity against Candida tropicalis isolate 33 after 48 hrs by microdilution broth method; type: functional; conditions: isolate 33, 48 h; how it was run: as §1
# [9] = test system: Cryptococcus deneoformans; assay: Antimicrobial activity against Cryptococcus neoformans var. neoformans isolate 14 after 48 hrs by microdilution broth method; type: functional; conditions: isolate 14, 48 h; how it was run: as §1
# Pichia kudriavzevii [10] = assay: Antimicrobial activity against Candida krusei isolate 48 after 48 hrs by microdilution broth method; type: functional
# Nakaseomyces glabratus [11] = assay: Antimicrobial activity against Candida glabrata isolate 32 after 48 hrs by microdilution broth method; type: functional; conditions: isolate 32, 48 h; how it was run: as §1
# Nakaseomyces glabratus [12] = assay: Antimicrobial activity against Candida glabrata isolate 46 after 48 hrs by microdilution broth method; type: functional; how it was run: as §1
# [13] = test system: Cryptococcus deneoformans; assay: Antimicrobial activity against Cryptococcus neoformans var. neoformans isolate 27 after 48 hrs by microdilution broth method; type: functional; conditions: isolate 27, 48 h; how it was run: as §1
# Pichia kudriavzevii [14] = assay: Antimicrobial activity against Candida krusei isolate 43 after 48 hrs by microdilution broth method; type: functional
# Candida albicans [15] = assay: Antimicrobial activity against Candida albicans isolate 41 after 48 hrs by microdilution broth method; type: functional; conditions: isolate 41, 48 h; how it was run: as §1
# Pichia kudriavzevii [16] = assay: Antimicrobial activity against Candida krusei isolate 31 after 48 hrs by microdilution broth method; type: functional; conditions: isolate 31, 48 h; how it was run: as §1
# Candida tropicalis [17] = assay: Antimicrobial activity against Candida tropicalis isolate 22 after 48 hrs by microdilution broth method; type: functional; conditions: isolate 22, 48 h; how it was run: as §1
# Candida albicans [18] = assay: Antimicrobial activity against Candida albicans isolate 48 after 48 hrs by microdilution broth method; type: functional; conditions: isolate 48, 48 h; how it was run: as §1
# Candida albicans [19] = assay: Antimicrobial activity against Candida albicans isolate 31 after 48 hrs by microdilution broth method; type: functional; conditions: isolate 31, 48 h; how it was run: as §1
# Pichia kudriavzevii [20] = assay: Antimicrobial activity against Candida krusei ATCC 6258 after 48 hrs by microdilution broth method; type: functional; conditions: ATCC 6258, 48 h
# Candida albicans [21] = assay: Antimicrobial activity against Candida albicans ATCC 90028 after 48 hrs by microdilution broth method; type: functional; conditions: ATCC 90028, 48 h; how it was run: as §2
# Candida tropicalis [22] = assay: Antimicrobial activity against Candida tropicalis isolate 15 after 48 hrs by microdilution broth method; type: functional; conditions: isolate 15, 48 h; how it was run: as §1
# [23] = test system: Cryptococcus deneoformans; assay: Antimicrobial activity against Cryptococcus neoformans var. neoformans isolate 30 after 48 hrs by microdilution broth method; type: functional; conditions: isolate 30, 48 h; how it was run: as §1
# Candida albicans [24] = assay: Antimicrobial activity against Candida albicans isolate 47 after 48 hrs by microdilution broth method; type: functional; conditions: isolate 47, 48 h; how it was run: as §1
# Nakaseomyces glabratus [25] = assay: Antimicrobial activity against Candida glabrata isolate 49 after 48 hrs by microdilution broth method; type: functional; how it was run: as §1
# Nakaseomyces glabratus [26] = assay: Antimicrobial activity against Candida glabrata isolate 30 after 48 hrs by microdilution broth method; type: functional; how it was run: as §1
# Escherichia coli = assay: Antimicrobial activity against Escherichia coli isolate after 24 hrs by microdilution broth method
# Pseudomonas aeruginosa [27] = assay: Antimicrobial activity against Pseudomonas aeruginosa isolate 2 after 24 hrs by microdilution broth method; conditions: isolate 2, 24 h
# Proteus mirabilis = assay: Antimicrobial activity against Proteus mirabilis isolate after 24 hrs by microdilution broth method
# Staphylococcus aureus = assay: Antimicrobial activity against methicillin-susceptible Staphylococcus aureus isolate after 24 hrs by microdilution broth method
# Pseudomonas aeruginosa [28] = assay: Antimicrobial activity against Pseudomonas aeruginosa isolate 1 after 24 hrs by microdilution broth method; conditions: isolate 1, 24 h
compound,measurement,setting,value
OC(Cn1cncn1)(Cn1cncn1)c1ccc(F)cc1F [FLUCONAZOLE],MIC,Candida parapsilosis [1],1 µg/mL
same,MIC,Candida parapsilosis [2],2 µg/mL
same,MIC,Candida parapsilosis [3],1 µg/mL
same,MIC,[4],2 µg/mL
same,MIC,Candida parapsilosis [5],2 µg/mL
same,MIC,Candida tropicalis [6],1 µg/mL
same,MIC,Candida parapsilosis [7],1 µg/mL
same,MIC,Candida tropicalis [8],1 µg/mL
same,MIC,[9],0.5 µg/mL
same,MIC,Pichia kudriavzevii [10],32 µg/mL
same,MIC,Nakaseomyces glabratus [11],> 256 µg/mL
same,MIC,Nakaseomyces glabratus [12],16 µg/mL
same,MIC,[13],2 µg/mL
same,MIC,Pichia kudriavzevii [14],64 µg/mL
same,MIC,Candida albicans [15],0.12 µg/mL
same,MIC,Pichia kudriavzevii [16],32 µg/mL
same,MIC,Candida tropicalis [17],2 µg/mL
same,MIC,Candida albicans [18],0.12 µg/mL
same,MIC,Candida albicans [19],0.25 µg/mL
same,MIC,Pichia kudriavzevii [20],32 µg/mL
same,MIC,Candida albicans [21],0.12 µg/mL
same,MIC,Candida tropicalis [22],1 µg/mL
same,MIC,[23],4 µg/mL
same,MIC,Candida albicans [24],0.25 µg/mL
Cc1nn(C)c(-c2cccs2)c1/[N+]([O-])=N/C#N,MIC,Candida parapsilosis [1],16 µg/mL
same,MIC,Candida parapsilosis [3],16 µg/mL
same,MIC,[4],0.5 µg/mL
same,MIC,Candida parapsilosis [5],32 µg/mL
same,MIC,Candida tropicalis [6],32 µg/mL
same,MIC,Candida parapsilosis [7],32 µg/mL
same,MIC,Candida tropicalis [8],32 µg/mL
same,MIC,[9],0.25 µg/mL
same,MIC,Pichia kudriavzevii [10],2 µg/mL
same,MIC,Nakaseomyces glabratus [11],2 µg/mL
same,MIC,Nakaseomyces glabratus [12],2 µg/mL
same,MIC,[13],0.25 µg/mL
same,MIC,Pichia kudriavzevii [14],1 µg/mL
same,MIC,Pichia kudriavzevii [16],1 µg/mL
same,MIC,Candida tropicalis [17],32 µg/mL
same,MIC,Candida albicans [18],4 µg/mL
same,MIC,Candida albicans [19],4 µg/mL
same,MIC,Pichia kudriavzevii [20],1 µg/mL
same,MIC,Candida albicans [21],4 µg/mL
same,MIC,Candida tropicalis [22],64 µg/mL
same,MIC,[23],0.5 µg/mL
same,MIC,Nakaseomyces glabratus [25],2 µg/mL
same,MIC,Candida albicans [24],4 µg/mL
same,MIC,Nakaseomyces glabratus [26],2 µg/mL
Cc1c(/[N+]([O-])=N/C#N)c(-c2ccco2)nn1C,MIC,Candida parapsilosis [1],8 µg/mL
same,MIC,Candida parapsilosis [3],16 µg/mL
same,MIC,[4],0.25 µg/mL
same,MIC,Candida parapsilosis [5],32 µg/mL
same,MIC,Candida tropicalis [6],32 µg/mL
same,MIC,Candida parapsilosis [7],64 µg/mL
same,MIC,Candida tropicalis [8],128 µg/mL
same,MIC,[9],0.25 µg/mL
same,MIC,Pichia kudriavzevii [10],2 µg/mL
same,MIC,Nakaseomyces glabratus [11],2 µg/mL
same,MIC,Nakaseomyces glabratus [12],1 µg/mL
same,MIC,[13],0.25 µg/mL
same,MIC,Pichia kudriavzevii [14],2 µg/mL
same,MIC,Pichia kudriavzevii [16],1 µg/mL
same,MIC,Candida tropicalis [17],128 µg/mL
same,MIC,Candida albicans [18],4 µg/mL
same,MIC,Candida albicans [19],2 µg/mL
same,MIC,Pichia kudriavzevii [20],1 µg/mL
same,MIC,Candida albicans [21],1 µg/mL
same,MIC,Candida tropicalis [22],128 µg/mL
same,MIC,[23],0.25 µg/mL
same,MIC,Nakaseomyces glabratus [25],1 µg/mL
same,MIC,Candida albicans [24],4 µg/mL
same,MIC,Nakaseomyces glabratus [26],1 µg/mL
Cc1nn(C)c(C)c1/[N+]([O-])=N/C#N,MIC,Escherichia coli,> 128 µg/mL
same,MIC,Pseudomonas aeruginosa [27],> 128 µg/mL
same,MIC,Candida parapsilosis [1],64 µg/mL
same,MIC,Candida parapsilosis [2],64 µg/mL
same,MIC,[4],32 µg/mL
same,MIC,Candida parapsilosis [5],32 µg/mL
same,MIC,Candida tropicalis [6],128 µg/mL
same,MIC,Candida parapsilosis [7],64 µg/mL
same,MIC,Proteus mirabilis,> 128 µg/mL
same,MIC,Candida tropicalis [8],64 µg/mL
same,MIC,[9],32 µg/mL
same,MIC,Pichia kudriavzevii [10],32 µg/mL
same,MIC,Nakaseomyces glabratus [11],16 µg/mL
same,MIC,Staphylococcus aureus,> 128 µg/mL
same,MIC,Nakaseomyces glabratus [12],64 µg/mL
same,MIC,[13],32 µg/mL
same,MIC,Pichia kudriavzevii [14],32 µg/mL
same,MIC,Candida albicans [15],32 µg/mL
same,MIC,Pichia kudriavzevii [16],32 µg/mL
same,MIC,Candida tropicalis [17],64 µg/mL
same,MIC,Candida albicans [18],32 µg/mL
same,MIC,Pseudomonas aeruginosa [28],> 128 µg/mL
same,MIC,Candida albicans [19],32 µg/mL
same,MIC,Pichia kudriavzevii [20],16 µg/mL
same,MIC,[23],32 µg/mL
same,MIC,Nakaseomyces glabratus [25],64 µg/mL
same,MIC,Candida albicans [24],32 µg/mL
same,MIC,Nakaseomyces glabratus [26],64 µg/mL
Cc1c(/[N+]([O-])=N/C(N)=O)c(-c2cccs2)nn1C,MIC,Candida parapsilosis [1],> 128 µg/mL
same,MIC,Candida parapsilosis [3],> 128 µg/mL
same,MIC,[4],128 µg/mL
same,MIC,Candida parapsilosis [5],> 128 µg/mL
same,MIC,Candida tropicalis [6],> 128 µg/mL
same,MIC,Candida parapsilosis [7],> 128 µg/mL
same,MIC,Candida tropicalis [8],> 128 µg/mL
same,MIC,[9],64 µg/mL
same,MIC,Pichia kudriavzevii [10],> 128 µg/mL
same,MIC,Nakaseomyces glabratus [11],> 128 µg/mL
same,MIC,Nakaseomyces glabratus [12],> 128 µg/mL
same,MIC,[13],64 µg/mL
same,MIC,Pichia kudriavzevii [14],> 128 µg/mL
same,MIC,Pichia kudriavzevii [16],> 128 µg/mL
same,MIC,Candida tropicalis [17],> 128 µg/mL
same,MIC,Candida albicans [18],> 128 µg/mL
same,MIC,Candida albicans [19],> 128 µg/mL
same,MIC,Pichia kudriavzevii [20],> 128 µg/mL
same,MIC,Candida albicans [21],> 128 µg/mL
same,MIC,Candida tropicalis [22],> 128 µg/mL
same,MIC,[23],128 µg/mL
same,MIC,Nakaseomyces glabratus [25],> 128 µg/mL
same,MIC,Candida albicans [24],> 128 µg/mL
same,MIC,Nakaseomyces glabratus [26],> 128 µg/mL
